Active and inactive are the calls of the source.

For data set [1], the system named is HEK293. Kind of data set: Inhibition of rabbit recombinant Cav2.2/rat recombinant Cavbeta3 expressed in HEK-293 cell assessed as current density at 500 uM after 3 hrs by whole-cell patch clamp technique. The data set is classed as cell-based. The method, boiled down:
(§1)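 HEK-293 cells were transiently co-transfected (lipofection) with CaV subunit cDNAs plus a GFP plasmid. Cells were split at ~10% confluence 2 days later and GFP-positive cells recorded ~4 h after. Cells were preincubated 1–3 h in medium with 500 µM compound (water stock). Whole-cell Ba²⁺ currents were recorded at 22–24 °C with CsCl/EGTA/MgATP pipette solution, pH 7.1, P/4 leak subtraction, normalized to Cm, within 15 min of break-in. Pulses were 140 ms from Vh −80 mV. Student's t-test.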

For data set [2], the target named is Cav1.3/Cav beta3 complex (Rattus norvegicus) (UniProt P27732+P54287). Kind of data set: Inhibition of rat recombinant Cav1.3/Cavbeta3 expressed in HEK-293 cell assessed as current density at 500 uM after 3 hrs by whole-cell patch clamp technique. The data set is classed as cell-based. As to conditions: HEK293. The method, boiled down: (§2)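 Rat CaV1.3α1 (pcDNA6/His) was transiently co-transfected with β3, with or without α2δ-1, plus GFP into HEK-293 cells. Cells were incubated 3 h with 500 µM, then whole-cell Ba²⁺ current–voltage relationships were recorded at 22–24 °C, normalized to membrane capacitance. n = 9 with α2δ-1; n = 5–7 without.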

In data set [3] the test system is HEK293. In words: Inhibition of rabbit recombinant Cav2.2/rat recombinant Cavbeta3/Cavalpha2delta-1 expressed in HEK-293 cell assessed as decrease in current density at 500 uM at holding potential of -80 mV after 3 hrs by whole-cell patch clamp technique. The data set is classed as cell-based. The method, boiled down: as §1
For data set [4], the system named is HEK293. Kind of data set: Inhibition of rabbit recombinant Cav2.2/rat recombinant Cavbeta3/Cavalpha2delta-1 expressed in HEK-293 cell assessed as decrease in inward current at 500 uM at voltages from -20 to +30 mV after 3 hrs by whole-cell patch clamp technique. The data set is classed as cell-based. Put shortly:
as §1

The test system of data set [5] is Rattus norvegicus. In words: Anti-allodynic activity in Sprague-Dawley rat spinal nerve ligation-induced neuropathic pain model assessed as reversal of tactile allodynia at 10 to 300 ug administered intrathecally measured after 2 hrs by von frey filament based paw withdrawal threshold method. The data set is classed as functional, organism-based. Put shortly:
(§3)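 Rats 140–160 g, 12/12 h light/dark, food and water ad libitum. Spinal nerve ligation under ketamine/xylazine (45:12 mg/kg i.p.). An intrathecal PE-10 catheter was placed to the lumbar level via the atlantooccipital membrane, followed by 5 d recovery. Rats with motor impairment were excluded. Bolus doses of 10–300 µg/rat were given to allodynic rats, against vehicle. 50% paw withdrawal threshold to von Frey filaments after 30–40 min acclimation on mesh.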

For data set [6], the system named is HEK293. In words: Inhibition of rabbit recombinant Cav2.2/rat recombinant Cavbeta3/Cavalpha2delta-1 expressed in HEK-293 cell assessed as hyperpolarizing shift in half-inactivation potential at 500 uM after 3 hrs by whole cell patch clamp technique. As to conditions: in the assay text read “depolarizing” for “hyperpolarizing”. The data set is classed as cell-based. The method, boiled down:
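Transiently transfected CaV2.2α1/β3/α2δ-1 HEK-293 cells were treated 3 h with 500 µM in culture medium. Whole-cell recording at 22–24 °C. 2 s prepulses of various amplitudes from Vh −80 mV, then test pulses to +20 mV. Steady-state inactivation was fitted with a Boltzmann equation to give V½ and slope; n = 4–6.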

For data set [7], the species on record is Rattus norvegicus. In words: Toxicity in Sprague-Dawley rat spinal nerve ligation-induced neuropathic pain model assessed as reduction of stepping at 10 to 300 ug, it. The data set is classed as organism-based. The conditions noted are these: in vivo, icv_or_intrathecal.
Data set [8] is filed under the species Rattus norvegicus. In words: Toxicity in Sprague-Dawley rat spinal nerve ligation-induced neuropathic pain model assessed as reduction of righting at 10 to 300 ug, it. The data set is classed as organism-based. As to conditions: in vivo, icv_or_intrathecal.
The subject of data set [9] is Rattus norvegicus. Kind of data set: Anti-allodynic activity in Sprague-Dawley rat spinal nerve ligation-induced neuropathic pain model assessed as reversal of tactile allodynia at 10 to 300 ug administered intrathecally measured after 1 hr by von frey filament based paw withdrawal threshold method. The data set is classed as functional, organism-based. The method, boiled down: as §3

Data set [10] concerns Rattus norvegicus. Kind of data set: Anti-allodynic activity in Sprague-Dawley rat spinal nerve ligation-induced neuropathic pain model assessed as tactile allodynia at 10 to 300 ug administered intrathecally measured after 4 hrs by von frey filament based paw withdrawal threshold method. The data set is classed as functional, organism-based. The method, boiled down: as §3

Data set [11] is filed under the species Rattus norvegicus. In words: Toxicity in Sprague-Dawley rat spinal nerve ligation-induced neuropathic pain model assessed as reduction of corneal and pinna reflexes at 10 to 300 ug, it. As to conditions: in vivo, icv_or_intrathecal. The data set is classed as organism-based, Cornea.
Data set [12] concerns the target Voltage-dependent T-type calcium channel subunit alpha-1G (Homo sapiens) (UniProt O43497). In words: Inhibition of human recombinant Cav3.1 expressed in HEK-293 cell assessed as current density at 500 uM after 3 hrs by whole cell patch clamp technique. The data set is classed as cell-based. The conditions noted are these: HEK293. The method, boiled down:
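HEK-293 cells stably expressing CaV3.1a (no auxiliary subunits) were re-seeded on poly-L-lysine coverslips and recorded ~4 h later. Cells were incubated 3 h with 500 µM. Whole-cell current–voltage relationships were recorded at 22–24 °C, normalized to Cm; n = 5–6.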

Data set [13] relates to HEK293. Kind of data set: Inhibition of rabbit recombinant Cav2.2/rat recombinant Cavbeta3/Cavalpha2delta-1 expressed in HEK-293 cell assessed as current density at 500 uM at holding potential of -80 mV after 1 to 2 hrs by whole-cell patch clamp technique. The data set is classed as cell-based. Put shortly:
as §1

Data set [14] relates to HEK293. Kind of data set: Inhibition of rabbit recombinant Cav2.2/rat recombinant Cavbeta3/Cavalpha2delta-1 expressed in HEK-293 cell assessed as inhibition of channel current at 500 uM by whole-cell patch clamp technique. The data set is classed as cell-based. Put shortly:
as §1

Data set [15] deals with HEK293. In words: Inhibition of rabbit recombinant Cav2.2/rat recombinant Cavbeta3/Cavalpha2delta-1 expressed in HEK-293 cell assessed as decrease in whole cell Ba2+ current at 500 uM at holding potential of -80 mV up to 3 hrs by whole-cell patch clamp technique. The data set is classed as cell-based. The method, boiled down: as §1
In data set [16] the target is Cav1.3/Cav beta3/Cav alpha2delta complex (Rattus norvegicus) (UniProt P54290+P27732+P54287). In words: Inhibition of rat recombinant Cav1.3/Cavbeta3/Cavalpha2delta-1 expressed in HEK-293 cell assessed as decrease in current density at 500 uM after 3 hrs by whole-cell patch clamp technique. The data set is classed as cell-based. The conditions noted are these: HEK293. The method, boiled down:
as §2

Chain of Voltage-dependent T-type calcium channel subunit alpha-1G (Homo sapiens) (O43497 whole entry): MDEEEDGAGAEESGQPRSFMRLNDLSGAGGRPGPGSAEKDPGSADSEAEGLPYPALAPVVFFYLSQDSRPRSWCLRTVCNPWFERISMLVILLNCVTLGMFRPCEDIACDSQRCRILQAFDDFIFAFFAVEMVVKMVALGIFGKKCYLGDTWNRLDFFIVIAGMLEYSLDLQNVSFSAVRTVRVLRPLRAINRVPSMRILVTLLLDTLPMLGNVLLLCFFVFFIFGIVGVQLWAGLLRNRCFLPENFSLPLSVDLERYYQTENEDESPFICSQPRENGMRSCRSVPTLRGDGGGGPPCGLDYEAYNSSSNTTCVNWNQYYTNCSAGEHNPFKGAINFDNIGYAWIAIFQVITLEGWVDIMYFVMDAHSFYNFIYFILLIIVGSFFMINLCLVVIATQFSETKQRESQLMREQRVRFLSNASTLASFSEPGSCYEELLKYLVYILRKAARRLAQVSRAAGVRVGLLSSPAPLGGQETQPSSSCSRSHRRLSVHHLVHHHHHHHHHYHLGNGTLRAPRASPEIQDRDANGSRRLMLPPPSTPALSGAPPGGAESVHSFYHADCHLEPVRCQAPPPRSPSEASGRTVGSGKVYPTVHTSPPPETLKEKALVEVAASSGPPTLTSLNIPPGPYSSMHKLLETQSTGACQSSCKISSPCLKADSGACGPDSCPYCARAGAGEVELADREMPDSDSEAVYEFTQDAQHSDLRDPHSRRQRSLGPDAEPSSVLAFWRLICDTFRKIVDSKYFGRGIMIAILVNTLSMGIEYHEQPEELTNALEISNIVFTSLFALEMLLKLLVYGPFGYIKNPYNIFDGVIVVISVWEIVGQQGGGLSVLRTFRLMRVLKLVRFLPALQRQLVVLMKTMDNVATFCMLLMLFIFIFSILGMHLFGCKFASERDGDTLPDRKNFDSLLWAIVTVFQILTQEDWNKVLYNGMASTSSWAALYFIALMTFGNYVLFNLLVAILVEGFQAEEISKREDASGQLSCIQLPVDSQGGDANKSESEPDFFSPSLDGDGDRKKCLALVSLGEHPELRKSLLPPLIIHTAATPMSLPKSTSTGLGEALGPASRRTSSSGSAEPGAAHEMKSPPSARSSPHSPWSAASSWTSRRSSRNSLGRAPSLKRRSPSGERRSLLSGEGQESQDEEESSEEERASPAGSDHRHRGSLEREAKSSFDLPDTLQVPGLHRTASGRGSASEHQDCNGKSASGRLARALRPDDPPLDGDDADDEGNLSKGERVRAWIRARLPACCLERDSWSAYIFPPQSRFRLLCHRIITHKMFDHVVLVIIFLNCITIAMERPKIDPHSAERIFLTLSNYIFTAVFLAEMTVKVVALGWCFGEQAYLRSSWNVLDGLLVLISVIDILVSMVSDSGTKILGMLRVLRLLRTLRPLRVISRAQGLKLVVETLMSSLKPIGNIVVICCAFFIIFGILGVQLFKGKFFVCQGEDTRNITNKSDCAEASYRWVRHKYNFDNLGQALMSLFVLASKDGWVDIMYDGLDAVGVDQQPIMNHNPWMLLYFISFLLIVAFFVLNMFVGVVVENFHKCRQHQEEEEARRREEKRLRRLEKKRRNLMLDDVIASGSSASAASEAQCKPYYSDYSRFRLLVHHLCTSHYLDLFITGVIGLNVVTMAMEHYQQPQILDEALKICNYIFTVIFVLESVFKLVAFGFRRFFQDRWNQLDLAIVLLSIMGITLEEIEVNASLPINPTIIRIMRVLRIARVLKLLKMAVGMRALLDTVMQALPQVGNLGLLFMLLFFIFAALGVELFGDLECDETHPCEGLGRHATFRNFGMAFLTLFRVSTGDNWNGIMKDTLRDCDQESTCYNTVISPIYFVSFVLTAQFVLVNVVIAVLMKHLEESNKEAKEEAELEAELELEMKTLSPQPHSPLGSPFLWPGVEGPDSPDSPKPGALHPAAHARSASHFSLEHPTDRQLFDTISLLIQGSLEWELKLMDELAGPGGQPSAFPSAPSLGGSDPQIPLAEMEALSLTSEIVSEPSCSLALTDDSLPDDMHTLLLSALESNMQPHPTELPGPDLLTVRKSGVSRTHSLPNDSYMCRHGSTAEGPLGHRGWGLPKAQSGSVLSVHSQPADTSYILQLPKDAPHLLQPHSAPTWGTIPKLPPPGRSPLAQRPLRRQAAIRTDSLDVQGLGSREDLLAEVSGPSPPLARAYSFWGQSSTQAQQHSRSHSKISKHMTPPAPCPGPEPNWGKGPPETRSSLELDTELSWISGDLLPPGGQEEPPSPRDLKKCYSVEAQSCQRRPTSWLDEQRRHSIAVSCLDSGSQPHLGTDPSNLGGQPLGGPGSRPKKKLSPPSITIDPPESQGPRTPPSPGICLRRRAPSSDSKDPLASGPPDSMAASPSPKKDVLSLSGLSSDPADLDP

As to `Cl.NCC1C2CC3CC(C2)CC1(C(=O)O)C3` (stereo unspecified), the inhibition result in data set [1], in data set [2], in data set [12] and in data set [13] was “inactive” throughout. Moreover, the inhibition result in data set [3], in data set [4], in data set [6], in data set [15] and in data set [16] was “Active” in each case. Besides, the result in data set [5] and in [9] was Active. The Activity entry in [7], in [8] and in data set [11] was “Non-toxic” in each case. In addition, the outcome in [10] was inactive. Besides, in data set [14], the inhibition is 30%.

The values are drawn from ChEMBL document CHEMBL3124805, “Anti-allodynic effect of 2-(aminomethyl)adamantane-1-carboxylic acid in a rat model of neuropathic pain: a mechanism dependent on CaV2.2 channel inhibition” (Bioorg Med Chem, 2014).
